Results published in ChEMBL document CHEMBL1136887, “Synthesis and evaluation of pharmacological profile of 1-aryl-6,7-dimethoxy-3,4-dihydroisoquinoline-2(1H)-sulfonamides” (Bioorg Med Chem, 2009).

system: Mus musculus; assay: Anticonvulsant activity in ip dosed DBA/2 mouse assessed as inhibition of auditory stimulation-induced clonic seizures administered 30 mins before auditory stimulation; type: functional; settings: DBA/2, ip
Method in brief: (§1)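 DBA/2 mice (8-12 g, 22-25 days old, either sex), groups of 10, given vehicle or drug ip and exposed to auditory stimulation 30 min later. Latency to and incidence of each seizure phase scored. ED50 per seizure phase derived from dose–response curves by Litchfield–Wilcoxon, with 95% confidence limits; at least 32 animals per ED50. Fisher's exact test used for incidence.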

Q: `COc1cc2c(cc1OC)C(c1ccc(C)cc1)NCC2` (stereo not drawn) was tested. Which ED50 did it give?
A: 48.6 µmol/kg

Q: How did the ED50 turn out when `COc1cc2c(cc1OC)C(c1ccc(Cl)cc1)N(S(N)(=O)=O)CC2` (stereo not drawn) was run?
A: 23.5 µmol/kg

Q: Which ED50 does the source give for `COc1cc2c(cc1OC)C(c1ccc(C#N)cc1)NCC2` (stereo not drawn) here?
A: > 100 µmol/kg

Q: With `COc1cc2c(cc1OC)C(c1ccc(Br)cc1)N(C(=O)CN1CCCCC1)CC2` (stereo not drawn) as the molecule, how does the ED50 read?
A: 12.7 µmol/kg

Q: `COc1cc2c(cc1OC)C(c1ccc(C#N)cc1)N(S(N)(=O)=O)CC2` (stereo not drawn) was tested. Which ED50 did it give?
A: > 100 µmol/kg

Q: How did the ED50 turn out when `COc1cc2c(cc1OC)C(c1ccc(F)cc1)N(S(N)(=O)=O)CC2` (stereo not drawn) was run?
A: > 100 µmol/kg

Q: With `COc1cc2c(cc1OC)C(c1ccc(F)cc1)NCC2` (stereo not drawn) as the molecule, how does the ED50 read?
A: 57.8 µmol/kg

Q: Which ED50 does the source give for `COc1cc2c(cc1OC)C(c1cccc([N+](=O)[O-])c1)N(S(N)(=O)=O)CC2` (stereo not drawn) here?
A: > 100 µmol/kg

Q: `COc1cc2c(cc1OC)C(c1cccc(N)c1)NCC2` (stereo not drawn) was tested. Which ED50 did it give?
A: 40.4 µmol/kg

Q: For `COc1cc2c(cc1OC)C(c1ccc(Cl)cc1)N(C(C)=O)CC2` (stereo not drawn), which ED50 is on record?
A: 4.18 µmol/kg

Q: With `COc1cc2c(cc1OC)C(c1ccccc1)NCC2` (stereo not drawn) as the molecule, how does the ED50 read?
A: 44.8 µmol/kg

Q: How did the ED50 turn out when `COc1cc2c(cc1OC)C(c1ccccc1)N(S(N)(=O)=O)CC2` (stereo not drawn) was run?
A: > 100 µmol/kg

Q: With `COc1cc2c(cc1OC)C(c1ccc(N)cc1)NCC2` (stereo not drawn) as the molecule, how does the ED50 read?
A: 46.6 µmol/kg

Q: Which ED50 does the source give for `COc1cc2c(cc1OC)C(c1ccc(Br)cc1)NCC2` (stereo not drawn) here?
A: 30.6 µmol/kg

Q: With `COc1cc2c(cc1OC)C(c1ccc([N+](=O)[O-])cc1)N(S(N)(=O)=O)CC2` (stereo not drawn) as the molecule, how does the ED50 read?
A: > 100 µmol/kg

Q: With `COc1cc2c(cc1OC)C(c1ccc([N+](=O)[O-])cc1)NCC2` (stereo not drawn) as the molecule, how does the ED50 read?
A: 101 µmol/kg

Q: Which ED50 does the source give for `COc1cc2c(cc1OC)C(c1ccc(C)cc1)N(S(N)(=O)=O)CC2` (stereo not drawn) here?
A: 97.1 µmol/kg

Q: With `COc1cc2c(cc1OC)C(c1ccc(Cl)cc1)NCC2` (stereo not drawn) as the molecule, how does the ED50 read?
A: 20.1 µmol/kg

Q: With `COc1cc2c(cc1OC)C(c1ccc(N)cc1)N(S(N)(=O)=O)CC2` (stereo not drawn) as the molecule, how does the ED50 read?
A: 17.7 µmol/kg

Q: Which ED50 does the source give for `COc1cc2c(cc1OC)C(c1cccc(N)c1)N(S(N)(=O)=O)CC2` (stereo not drawn) here?
A: > 100 µmol/kg

Q: With `COc1cc2c(cc1OC)C(c1ccc(Br)cc1)N(S(N)(=O)=O)CC2` (stereo not drawn) as the molecule, how does the ED50 read?
A: > 100 µmol/kg

Q: How did the ED50 turn out when `CC1(C)O[C@@H]2[C@@H](CO[C@@]3(COS(N)(=O)=O)OC(C)(C)O[C@@H]23)O1` [TOPIRAMATE] was run?
A: 35.7 µmol/kg

Q: How did the ED50 turn out when `COc1cc2c(cc1OC)C(c1cccc([N+](=O)[O-])c1)NCC2` (stereo not drawn) was run?
A: 19.3 µmol/kg

biological target: Carbonic anhydrase 9 (Homo sapiens, UniProt Q16790); assay: Inhibition of human recombinant carbonic anhydrase 9 catalytic domain by stopped flow CO2 hydration method; settings: not given

Q: Which Ki does the source give for `COc1cc2c(cc1OC)C(c1ccc(Cl)cc1)N(S(N)(=O)=O)CC2` (stereo not drawn) here?
A: 7.54 µM

Q: How did the Ki turn out when `COc1cc2c(cc1OC)C(c1ccc(C#N)cc1)N(S(N)(=O)=O)CC2` (stereo not drawn) was run?
A: 4.98 µM

Q: With `COc1cc2c(cc1OC)C(c1cccc([N+](=O)[O-])c1)N(S(N)(=O)=O)CC2` (stereo not drawn) as the molecule, how does the Ki read?
A: 6.45 µM

Q: How did the Ki turn out when `COc1cc2c(cc1OC)C(c1ccc([N+](=O)[O-])cc1)N(S(N)(=O)=O)CC2` (stereo not drawn) was run?
A: 0.48 µM

Q: For `COc1cc2c(cc1OC)C(c1ccc(C)cc1)N(S(N)(=O)=O)CC2` (stereo not drawn), which Ki is on record?
A: 6.75 µM

Q: With `COc1cc2c(cc1OC)C(c1cccc(N)c1)N(S(N)(=O)=O)CC2` (stereo not drawn) as the molecule, how does the Ki read?
A: 8.13 µM

Q: Which Ki does the source give for `COc1cc2c(cc1OC)C(c1ccc(Br)cc1)N(S(N)(=O)=O)CC2` (stereo not drawn) here?
A: 8.2 µM

system: Mus musculus; assay: Anticonvulsant activity in ip dosed DBA/2 mouse assessed as inhibition of auditory stimulation-induced tonic seizures administered 30 mins before auditory stimulation; type: functional; settings: DBA/2, ip; method in brief: as §1

Q: With `COc1cc2c(cc1OC)C(c1ccc(C)cc1)NCC2` (stereo not drawn) as the molecule, how does the ED50 read?
A: 36.5 µmol/kg

Q: With `COc1cc2c(cc1OC)C(c1ccc(Cl)cc1)N(S(N)(=O)=O)CC2` (stereo not drawn) as the molecule, how does the ED50 read?
A: 7.25 µmol/kg

Q: With `COc1cc2c(cc1OC)C(c1ccc(C#N)cc1)NCC2` (stereo not drawn) as the molecule, how does the ED50 read?
A: 48.6 µmol/kg

Q: `COc1cc2c(cc1OC)C(c1ccc(Br)cc1)N(C(=O)CN1CCCCC1)CC2` (stereo not drawn) was tested. Which ED50 did it give?
A: 8.17 µmol/kg

Q: With `COc1cc2c(cc1OC)C(c1ccc(C#N)cc1)N(S(N)(=O)=O)CC2` (stereo not drawn) as the molecule, how does the ED50 read?
A: > 100 µmol/kg

Q: Which ED50 does the source give for `COc1cc2c(cc1OC)C(c1ccc(F)cc1)N(S(N)(=O)=O)CC2` (stereo not drawn) here?
A: 41.8 µmol/kg

Q: With `COc1cc2c(cc1OC)C(c1ccc(F)cc1)NCC2` (stereo not drawn) as the molecule, how does the ED50 read?
A: 26.4 µmol/kg

Q: Which ED50 does the source give for `COc1cc2c(cc1OC)C(c1cccc([N+](=O)[O-])c1)N(S(N)(=O)=O)CC2` (stereo not drawn) here?
A: > 100 µmol/kg

Q: For `COc1cc2c(cc1OC)C(c1cccc(N)c1)NCC2` (stereo not drawn), which ED50 is on record?
A: 18.2 µmol/kg

Q: `COc1cc2c(cc1OC)C(c1ccc(Cl)cc1)N(C(C)=O)CC2` (stereo not drawn) was tested. Which ED50 did it give?
A: 2.39 µmol/kg

Q: How did the ED50 turn out when `COc1cc2c(cc1OC)C(c1ccccc1)NCC2` (stereo not drawn) was run?
A: 19.3 µmol/kg

Q: How did the ED50 turn out when `COc1cc2c(cc1OC)C(c1ccccc1)N(S(N)(=O)=O)CC2` (stereo not drawn) was run?
A: 7.82 µmol/kg

Q: For `COc1cc2c(cc1OC)C(c1ccc(N)cc1)NCC2` (stereo not drawn), which ED50 is on record?
A: 28.6 µmol/kg

Q: With `COc1cc2c(cc1OC)C(c1ccc(Br)cc1)NCC2` (stereo not drawn) as the molecule, how does the ED50 read?
A: 12.5 µmol/kg

Q: With `COc1cc2c(cc1OC)C(c1ccc([N+](=O)[O-])cc1)N(S(N)(=O)=O)CC2` (stereo not drawn) as the molecule, how does the ED50 read?
A: > 100 µmol/kg

Q: How did the ED50 turn out when `COc1cc2c(cc1OC)C(c1ccc([N+](=O)[O-])cc1)NCC2` (stereo not drawn) was run?
A: 56.1 µmol/kg

Q: How did the ED50 turn out when `COc1cc2c(cc1OC)C(c1ccc(C)cc1)N(S(N)(=O)=O)CC2` (stereo not drawn) was run?
A: 51.7 µmol/kg

Q: How did the ED50 turn out when `COc1cc2c(cc1OC)C(c1ccc(Cl)cc1)NCC2` (stereo not drawn) was run?
A: 19.3 µmol/kg

Q: Which ED50 does the source give for `COc1cc2c(cc1OC)C(c1ccc(N)cc1)N(S(N)(=O)=O)CC2` (stereo not drawn) here?
A: 3.6 µmol/kg

Q: Which ED50 does the source give for `COc1cc2c(cc1OC)C(c1cccc(N)c1)N(S(N)(=O)=O)CC2` (stereo not drawn) here?
A: 65.8 µmol/kg

Q: With `COc1cc2c(cc1OC)C(c1ccc(Br)cc1)N(S(N)(=O)=O)CC2` (stereo not drawn) as the molecule, how does the ED50 read?
A: 67.3 µmol/kg

Q: `CC1(C)O[C@@H]2[C@@H](CO[C@@]3(COS(N)(=O)=O)OC(C)(C)O[C@@H]23)O1` [TOPIRAMATE] was tested. Which ED50 did it give?
A: 18 µmol/kg

Q: Which ED50 does the source give for `COc1cc2c(cc1OC)C(c1cccc([N+](=O)[O-])c1)NCC2` (stereo not drawn) here?
A: 7.2 µmol/kg
